ChEMBL document CHEMBL1156781, “The binding of synthetic retinoids to lipocalin beta-lactoglobulins” (J Med Chem, 2010)
pKd: −log10 of the molar value. Values after ≈ are worked out from the molar mass of the structure shown. Active and inactive are the calls of the source. No cut-off for these calls is given here.

How the values were obtained:
[1] = target: T1, Beta-lactoglobulin (Bos taurus) (UniProt P02754); assay: Binding affinity to bovine beta-lactoglobulins at 100 uM by ultrafiltration/HPLC method
T1 sequence (whole entry): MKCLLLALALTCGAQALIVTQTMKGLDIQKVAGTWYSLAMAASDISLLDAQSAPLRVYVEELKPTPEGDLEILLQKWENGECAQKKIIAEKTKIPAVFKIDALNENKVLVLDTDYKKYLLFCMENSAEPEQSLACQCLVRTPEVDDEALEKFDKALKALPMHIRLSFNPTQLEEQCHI
How it was run: (§1)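 Ultrafiltration sampling with HPLC analysis. Ligand at 100 μM was allowed to interact with βLG at 50 μM, and the fraction of ligand found in the retentate was quantified as a percentage.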

[2] = Solubility in PBS assessed as aggregate diameter size at 200 uM by dynamic light scattering method
[3] = (§2) Binding affinity to reindeer beta-lactoglobulin by fluorescence spectroscopy; set-up: species or system Rangifer tarandus
Rangifer tarandus [4] = assay: Binding affinity to reindeer beta-lactoglobulin at 100 uM by ultrafiltration/HPLC method; how it was run: as §1
[5] = target: T1, Beta-lactoglobulin (Bos taurus); assay: Binding affinity to bovine beta-lactoglobulins assessed as aggregate diameter size formed at 200 uM by dynamic light scattering method
How it was run: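 Retinoid at 200 μM diluted in PBS and measured by dynamic light scattering as mean intensity and particle diameter (kCps/nm). Bovine βLG was then added to the cuvette at 50 μM, and a second run followed a 30 min stabilization phase.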

[6] = Solubility assessed as aggregate formation at <= pH 4 by dynamic light scattering method; format: physicochemical; settings: buffer
How it was run: (§3)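 Retinoids diluted in acid buffer spanning pH 2.0 to 7.0 and examined by dynamic light scattering for aggregate signal.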

Beta-lactoglobulin = target: T2, Beta-lactoglobulin (Bos taurus, UniProt P02754); assay: (§4) Binding affinity to bovine beta-lactoglobulins by fluorescence spectroscopy
T2 sequence (P02754 whole entry): T1 sequence (whole entry)

[7] = Solubility assessed as lowest drug level in which detectable aggregates formed by dynamic light scattering method; format: physicochemical
How it was run: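 Retinoid dilutions in PBS measured by dynamic light scattering. The critical concentration is the lowest level giving DLS-detectable aggregates. Concentrations ran up to 200 μM.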

[8] = target: T1, Beta-lactoglobulin (Bos taurus); assay: as §4
Rangifer tarandus [9] = assay: as §2
[10] = Solubility assessed as aggregate formation at >= pH 5 by dynamic light scattering method; format: physicochemical; settings: buffer; how it was run: as §3

Compound | Activity [1] | Activity [2] [nm] | pKd [3] | Activity (Rangifer tarandus [4]) | Activity [5] [nm] | solubility [6] | pKd (Beta-lactoglobulin) | solubility [7] [µM] | Activity [8] | Activity (Rangifer tarandus [9]) | solubility [10]
CC1=C(/C=C/C(C)=C/C=C/C(C)=C/CO)C(C)(C)CCC1 [RETINOL] | 7.9% | 972.2 | 6.70 | 7.6% | 129 | Insoluble | – | – | – | – | –
CC1=C(/C=C/c2ccc(/C=C/C(=O)O)cc2)C(C)(C)CCC1 | 29.1% | 668.7 | 6.97 | 18.8% | 188 | Insoluble | 6.82 | 100 (≈ 29.6 µg/mL) | – | – | –
CC1=C(/C=C/C(C)=C/C=C/C(C)=C/C(=O)Nc2ccc(O)cc2)C(C)(C)CCC1 [FENRETINIDE] | Active | 818.1 | – | Active | 424 | – | – | 100 (≈ 39.2 µg/mL) | Active | Active | Insoluble
C/C(=C\c1ccc(C(=O)O)cc1)c1ccc2c(c1)C(C)(C)CCC2(C)C | Active | 848.5 | – | Active | 243 | – | – | 50 (≈ 17.4 µg/mL) | Active | Active | Insoluble
COC(=O)/C=C/c1ccc(/C=C/C2=C(C)CCCC2(C)C)cc1 | 7% | 791.6 | – | 11% | 276 | – | – | – | Active | – | Insoluble
